In ChEMBL document CHEMBL1212735, “Metronidazole resistance in Prevotella spp. and description of a new nim gene in Prevotella baroniae” (2010):
In brackets after ≈: the same amount, converted by molar mass.

Key:
Type in all cases: functional
[1] = test system: Prevotella baroniae; assay: Antimicrobial activity against Prevotella baroniae LBN 427 expressing nimI gene assessed as inhibition of growth after several passages on plates containing increasing concentrations of compound by agar dilution method; settings: Segatella baroniae
In short: (§1)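 Induction of metronidazole resistance: bacterial suspensions inoculated onto brucella blood agar (5% sheep blood, hemin, vitamin K1) containing metronidazole at increasing concentrations, grown anaerobically at 37°C. Colonies growing at the highest concentration were retested for MIC by CLSI agar dilution on the same agar. Duplicate experiments.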

[2] = test system: Prevotella bivia; assay: Antimicrobial activity against slow growing colonies of Prevotella bivia LBN 361 deficient in nim gene assessed as inhibition of growth at 48 hrs by agar dilution method; settings: LBN 361, 48 h
In short: (§2)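 Metronidazole MIC by agar dilution per CLSI M11-A7 on brucella agar with 5% sheep blood, hemin and vitamin K1. Plates incubated anaerobically at 35°C and read at 48 h, with a second reading after a further 72 h. B. fragilis ATCC 25285T and B. thetaiotaomicron ATCC 29741 served as controls. Done in duplicate; EUCAST breakpoints applied (S ≤4, R ≥8 μg/ml).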

[3] = test system: Prevotella bivia; assay: Antimicrobial activity against slow growing colonies of Prevotella bivia LBN 374 deficient in nim gene assessed as inhibition of growth at 48 hrs by agar dilution method; settings: LBN 374, 48 h; in short: as §2
[4] = test system: Prevotella bivia; assay: Antimicrobial activity against Prevotella bivia LBN 467 deficient in nim gene assessed as inhibition of growth at 48 hrs by agar dilution method; settings: LBN 467, 48 h
In short: (§3)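 Metronidazole MIC by agar dilution (CLSI M11-A7) on brucella agar with 5% sheep blood, hemin and vitamin K1. Plates were read after 48 h at 35°C under anaerobic conditions. Susceptible was MIC ≤ 4 μg/ml and resistant MIC ≥ 8 μg/ml (EUCAST). B. fragilis ATCC 25285T and B. thetaiotaomicron ATCC 29741 were run as controls. Duplicate assays.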

[5] = test system: Prevotella baroniae; assay: Antimicrobial activity against Prevotella baroniae DSM 16972T expressing nim gene assessed as inhibition of growth at 48 hrs by agar dilution method; settings: Segatella baroniae; in short: as §3
[6] = test system: Prevotella baroniae; assay: Antimicrobial activity against Prevotella baroniae LBP 9 expressing nim gene assessed as inhibition of growth at 48 hrs by agar dilution method; settings: Segatella baroniae, LBP 9, 48 h; in short: as §3
[7] = test system: Prevotella baroniae; assay: Antimicrobial activity against Prevotella baroniae LBN 430 expressing nimI gene assessed as inhibition of growth after several passages on plates containing increasing concentrations of compound by agar dilution method; settings: Segatella baroniae; in short: as §1
[8] = test system: Prevotella nanceiensis; assay: Antimicrobial activity against slow growing colonies of Prevotella nanceiensis LBN 297 deficient in nim gene assessed as inhibition of growth at 48 hrs by agar dilution method; settings: Hoylesella nanceiensis, LBN 297, 48 h; in short: as §2
[9] = test system: Prevotella bivia; assay: Antimicrobial activity against slow growing colonies of Prevotella bivia LBN 445 deficient in nim gene assessed as inhibition of growth at 48 hrs by agar dilution method; settings: LBN 445, 48 h; in short: as §2
[10] = test system: Prevotella nanceiensis; assay: Antimicrobial activity against Prevotella nanceiensis LBN 298 deficient in nim gene assessed as inhibition of growth at 48 hrs by Etest method; settings: Hoylesella nanceiensis, LBN 298, 48 h
In short: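 Metronidazole Etest, per the manufacturer's instructions, on brucella blood agar with hemin and vitamin K1. Read after 48 h at 35°C under anaerobic conditions. Breakpoints were ≤ 4 μg/ml susceptible and ≥ 8 μg/ml resistant (EUCAST). Duplicate assays.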

[11] = test system: Prevotella bivia; assay: Antimicrobial activity against Prevotella bivia LBN 343 deficient in nim gene assessed as inhibition of growth at 48 hrs by agar dilution method; settings: LBN 343, 48 h
In short: (§4)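 Agar dilution MIC on brucella agar with 5% sheep blood, hemin and vitamin K1, following CLSI M11-A7. Plates read after 48 h at 35°C under anaerobic conditions, with B. fragilis ATCC 25285T and B. thetaiotaomicron ATCC 29741 as controls. Assays in duplicate. Isolates kept at −80°C in brucella broth with 15% glycerol. Interpretation used EUCAST breakpoints (S ≤4, R ≥8 μg/ml).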

[12] = test system: Prevotella bivia; assay: Antimicrobial activity against slow growing colonies of Prevotella bivia LBN 464 deficient in nim gene assessed as inhibition of growth at 48 hrs by agar dilution method; settings: LBN 464, 48 h; in short: as §2
[13] = test system: Prevotella bivia; assay: Antimicrobial activity against Prevotella bivia LBN 464 deficient in nim gene assessed as inhibition of growth at 48 hrs by agar dilution method; settings: LBN 464, 48 h; in short: as §3
[14] = test system: Prevotella buccae; assay: Antimicrobial activity against Prevotella buccae LBN 465 deficient in nimI gene assessed as inhibition of growth after three consecutive subcultures on compound free medium by agar dilution method; settings: Segatella buccae
In short: (§5)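 Resistance induction: bacterial suspensions were plated on supplemented brucella blood agar with rising metronidazole concentrations. Colonies from the highest concentration were tested by agar dilution. MIC was then redetermined after three consecutive subcultures on drug-free agar. Resistance counted as stable if the MIC held within ±1 dilution. Anaerobic growth at 37°C. Duplicate experiments.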

[15] = test system: Prevotella nanceiensis; assay: Antimicrobial activity against Prevotella nanceiensis LBN 410 deficient in nimI gene assessed as inhibition of growth after several passages on plates containing increasing concentration of compound by agar dilution method; settings: Hoylesella nanceiensis; in short: as §1
[16] = test system: Prevotella baroniae; assay: Antimicrobial activity against Prevotella baroniae LBP19 expressing nimI gene assessed as inhibition of growth after several passages on plates containing increasing concentration of compound by agar dilution method; settings: Segatella baroniae; in short: as §1
[17] = test system: Prevotella bivia; assay: Antimicrobial activity against Prevotella bivia LBN 371 deficient in nimI gene assessed as inhibition of growth after three consecutive subcultures on compound free medium by agar dilution method; in short: as §5
[18] = test system: Prevotella bivia; assay: Antimicrobial activity against Prevotella bivia LBN 371 deficient in nim gene assessed as inhibition of growth at 48 hrs by agar dilution method; settings: LBN 371, 48 h; in short: as §3
[19] = test system: Prevotella bivia; assay: Antimicrobial activity against slow growing colonies of Prevotella bivia LBN 478 deficient in nim gene assessed as inhibition of growth at 48 hrs by agar dilution method; settings: LBN 478, 48 h; in short: as §2
[20] = test system: Bacteroides fragilis; assay: Antimicrobial activity against Bacteroides fragilis ATCC 25285T deficient in nimI gene assessed as inhibition of growth at 48 hrs by agar dilution method; in short: as §3
[21] = test system: Prevotella bivia; assay: Antimicrobial activity against Prevotella bivia LBN 346 deficient in nim gene assessed as inhibition of growth at 48 hrs by agar dilution method; settings: LBN 346, 48 h; in short: as §4
[22] = test system: Prevotella bivia; assay: Antimicrobial activity against Prevotella bivia LBN 336 deficient in nim gene assessed as inhibition of growth at 48 hrs by agar dilution method; settings: LBN 336, 48 h; in short: as §3
[23] = test system: Prevotella bivia; assay: Antimicrobial activity against slow growing colonies of Prevotella bivia LBN 350 deficient in nim gene assessed as inhibition of growth at 48 hrs by agar dilution method; settings: LBN 350, 48 h
In short: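 Slowly growing colonies inside the Etest inhibition zone, seen after prolonged incubation (an additional 72 h after the 48 h reading), were subcultured without antibiotic. They were then retested for metronidazole MIC by agar dilution on supplemented brucella blood agar under anaerobic conditions.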

[24] = test system: Prevotella bivia; assay: Antimicrobial activity against Prevotella bivia LBN 374 deficient in nim gene assessed as inhibition of growth at 48 hrs by agar dilution method; settings: LBN 374, 48 h; in short: as §3
[25] = test system: Prevotella nanceiensis; assay: Antimicrobial activity against slow growing colonies of Prevotella nanceiensis LBN 410 deficient in nim gene assessed as inhibition of growth at 48 hrs by agar dilution method; settings: Hoylesella nanceiensis, LBN 410, 48 h; in short: as §2
[26] = test system: Prevotella bivia; assay: Antimicrobial activity against Prevotella bivia LBP 4 deficient in nim gene assessed as inhibition of growth at 48 hrs by agar dilution method; settings: LBP 4, 48 h; in short: as §3

Compound `Cc1ncc([N+](=O)[O-])n1CCO` [METRONIDAZOLE] has an MIC [1] of 128 µg/mL (≈ 748 µM), an MIC [2] of 32 µg/mL (≈ 187 µM) and an MIC [3] of 8 µg/mL (≈ 46.7 µM). The MIC [4] was 16 µg/mL (≈ 93.5 µM), the MIC [5] was 2 µg/mL (≈ 11.7 µM) and the MIC [6] was 2 µg/mL (≈ 11.7 µM). It also gave an MIC [7] of 128 µg/mL (≈ 748 µM), an MIC [8] of 16 µg/mL (≈ 93.5 µM) and an MIC [9] of 16 µg/mL (≈ 93.5 µM). It also gave an MIC [10] of 4 µg/mL (≈ 23.4 µM), an MIC [11] of 1 µg/mL (≈ 5.84 µM) and an MIC [12] of 16 µg/mL (≈ 93.5 µM). It also gave an MIC [13] of 8 µg/mL (≈ 46.7 µM), an MIC [14] of 64 µg/mL (≈ 374 µM) and an MIC [15] of 256 µg/mL (≈ 1500 µM). It also gave an MIC [16] of 128 µg/mL (≈ 748 µM), an MIC [17] greater than 256 µg/mL and an MIC [18] of 4 µg/mL (≈ 23.4 µM). The MIC [19] was 8 µg/mL (≈ 46.7 µM), the MIC [20] was 0.5 µg/mL (≈ 2.92 µM) and the MIC [21] was 1 µg/mL (≈ 5.84 µM). The MIC [22] was 2 µg/mL (≈ 11.7 µM), the MIC [23] was 16 µg/mL (≈ 93.5 µM) and the MIC [24] was 2 µg/mL (≈ 11.7 µM). It also gave an MIC [25] of 32 µg/mL (≈ 187 µM) and an MIC [26] of 2 µg/mL (≈ 11.7 µM).
